Data as given in ChEMBL document CHEMBL3044720, “Phytotoxic Eremophilanes from Ligularia macrophylla” (J Agric Food Chem, 2007).
Active and inactive are the calls of the source. The rule behind the calls is not given here.

What was measured:
Coptotermes formosanus [1] = assay: Antitermite activity against greater than third-instar stage of Coptotermes formosanus workers/1 soldier in compound-pretreated filter paper assessed as mortality at 0.5% at 26 degC after 13 days (reference value: 3.8 +/-4.8%); assay type: functional
In short: (§1)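 Test material in acetone (100 µL) was blotted onto 2.5 cm filter paper discs, dried several hours, then moistened with 100 µL water. Each dish held 20 workers (third instar or greater) and two soldiers. Dishes were kept at ca. 100% RH and 26 °C, with water-only controls. Four replicates came from different colonies. Mortality was scored daily for 3 weeks, reported as mean and SD, and compared by ANOVA with Fisher LSD (P < 0.05).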

Coptotermes formosanus [2] = assay: Antitermite activity against greater than third-instar stage of Coptotermes formosanus workers/1 soldier in compound-pretreated filter paper assessed as mortality at 0.5% at 26 degC after 6 days (reference value: 2.5 +/-5%); assay type: functional; in short: as §1
Coptotermes formosanus [3] = assay: Antitermite activity against greater than third-instar stage of Coptotermes formosanus workers/1 soldier in compound-pretreated filter paper assessed as mortality at 0.5% at 26 degC after 1 day (reference value: 0%); assay type: functional; in short: as §1
Cucumis sativus [4] = assay: Inhibition of photosynthetic electron transport rate in Cucumis sativa Straight Eight (cucumber) cotyledons assessed as chlorophyll fluorescence at 100 uM at 22 degC measured at 2 to 24 hr post-drug treatment under constant light by fluorometer analysis; assay type: functional, organism-based
In short: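 8 mm cotyledon discs were cut from 6-day-old cucumber 'Straight Eight'. Variable chlorophyll fluorescence was read with a pulse-modulated fluorometer before treatment, then at 2, 4, 8 and 24 h. Discs sat in 1 mL 0.1% Tween 20 with 100 µM compound, 0.1% acetone solvent control or 10 µM atrazine, at 22 °C under continuous light; triplicate.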

Cucumis sativus [5] = assay: Induction of cell membrane integrity disruption in Cucumis sativus (cucumber) cotyledons assessed as electrolyte leakage at 25 degC by conductivity meter analysis; assay type: functional
In short: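 Twenty-five 4 mm cucumber cotyledon discs (~50 mg fresh weight) were bathed in 5 mL of 2% sucrose, 1 mM MES pH 6.5, with 1% (v/v) acetone final in controls and treatments. Incubation was at 25 °C in darkness. Leakage into the bathing medium was followed over time by conductivity; six replicates per treatment.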

Allium cepa [6] = assay: Inhibition of mitotic cell division in Allium cepa cv. Evergreen (onion) root tips assessed as cell count at telophase stage of cell cycle at 100 to 300 uM at 24 degC; assay type: functional, organism-based
Allium cepa [7] = assay: Inhibition of mitotic cell division in Allium cepa cv. Evergreen (onion) root tips assessed as cell count at anaphase stage of cell cycle at 100 to 300 uM at 24 degC; assay type: functional, organism-based
Allium cepa [8] = assay: Inhibition of mitotic cell division in Allium cepa cv. Evergreen (onion) root tips assessed as cell count at metaphase stage of cell cycle at 100 to 300 uM at 24 degC; assay type: functional, organism-based
Allium cepa [9] = assay: Inhibition of mitotic cell division in Allium cepa cv. Evergreen (onion) root tips assessed as cell count at prophase stage of cell cycle at 100 to 300 uM at 24 degC; assay type: functional, organism-based
Lemna aequinoctialis [10] = assay: Phytotoxic activity against three-frond Lemna paucicostata colonies assessed as growth inhibition at 100 uM after 4 days; assay type: functional, organism-based
In short: (§2)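 Hoagland medium at pH 5.5 was filter-sterilized, with compound added in acetone or EtOH (1% final); tested range 100 to 0.1 µM. Two three-frond colonies from 4–5-day-old stock cultures were placed per well. Total frond area was imaged on days 0–4, and % increase was taken relative to day 0. IC50 came from a four-parameter logistic fit in R drc.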

Lactuca sativa [11] = assay: Phytotoxic activity against Lactuca sativa (lettuce) seeds assessed as inhibition of germination at 1 uM at 26 degC measured 7 days post-drug dose; assay type: functional, organism-based
In short: (§3)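 Each well held 5 mg lettuce or 10 mg bentgrass seed plus 250 µL of compound in water with 3% acetone final; acetone/water controls were included. Sealed plates were kept at 26 °C under continuous light (173 µmol/m²/s). Germination was rated visually on a 0–5 scale (0 = no effect, 5 = no germination/growth) against controls, after 7 days for lettuce and 12 days for bentgrass.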

Lactuca sativa [12] = assay: Phytotoxic activity against Lactuca sativa (lettuce) seeds assessed as inhibition of germination at 1000 uM at 26 degC measured 7 days post-drug dose; assay type: functional, organism-based; in short: as §3
Lactuca sativa [13] = assay: Phytotoxic activity against Lactuca sativa (lettuce) seeds assessed as inhibition of germination at 100 uM at 26 degC measured 7 days post-drug dose; assay type: functional, organism-based; in short: as §3
Lactuca sativa [14] = assay: Phytotoxic activity against Lactuca sativa (lettuce) seeds assessed as inhibition of germination at 10 uM at 26 degC measured 7 days post-drug dose; assay type: functional, organism-based; in short: as §3
Agrostis stolonifera [15] = assay: Phytotoxic activity against Agrostis stolonifera seeds assessed as inhibition of germination at 1 uM at 26 degC measured 12 days post-drug dose; assay type: functional, organism-based; in short: as §3
Coptotermes formosanus [16] = assay: Antitermite activity against greater than third-instar stage of Coptotermes formosanus workers/1 soldier in compound-pretreated filter paper assessed as filter paper consumption at 0.5% at 26 degC after 21 days (reference value: 41.4 +/-5.6 mg); assay type: functional
Coptotermes formosanus [17] = assay: Antitermite activity against greater than third-instar stage of Coptotermes formosanus workers/1 soldier in compound-pretreated filter paper assessed as mortality at 0.5% at 26 degC after 21 days (reference value: 3.8 +/-4.8%); assay type: functional; in short: as §1
Lemna aequinoctialis [18] = assay: Phytotoxic activity against three-frond Lemna paucicostata colonies assessed as growth inhibition after 4 days; assay type: functional, organism-based; details: 96 h; in short: as §2
Agrostis stolonifera [19] = assay: Phytotoxic activity against Agrostis stolonifera seeds assessed as inhibition of germination at 10 uM at 26 degC measured 12 days post-drug dose; assay type: functional, organism-based; in short: as §3
Cucumis sativus [20] = assay: Inhibition of photosynthetic electron transport rate in Cucumis sativa Straight Eight (cucumber) cotyledons assessed as chlorophyll fluorescence at 10 uM at 22 degC measured at 2 to 24 hr post-drug treatment under constant light by fluorometer analysis; assay type: functional, organism-based
In short: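 Cotyledon discs (8 mm) were cut from 6-day-old plants. Induced variable chlorophyll fluorescence was read on a pulse-modulated fluorometer before each disc was placed in 1 mL of 0.1% Tween 20, with or without treatment; the solvent control was 0.1% acetone. Discs were kept at 22 °C under continuous light and read again at 2, 4, 8 and 24 h. Each treatment was run in triplicate.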

Agrostis stolonifera [21] = assay: Phytotoxic activity against Agrostis stolonifera seeds assessed as inhibition of germination at 100 uM at 26 degC measured 12 days post-drug dose; assay type: functional, organism-based; in short: as §3
Agrostis stolonifera [22] = assay: Phytotoxic activity against Agrostis stolonifera seeds assessed as inhibition of germination at 1000 uM at 26 degC measured 12 days post-drug dose; assay type: functional, organism-based; in short: as §3
[23] = test system: Colletotrichum gloeosporioides; assay: Antifungal activity against Colletotrichum gloeosporioides assessed as growth inhibition at 10 ug after 4-5 days by direct bioautography; assay type: functional, organism-based
In short: (§4)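 Direct TLC bioautography against strawberry-anthracnose Colletotrichum isolates grown on PDA at 24 ± 2 °C under a 12 h photoperiod. Conidia were harvested from 7–10-day cultures and filtered. Developed plates carrying 10 µg/spot were sprayed with 10^5 spores/mL and held in a moisture chamber for 4 days at 26 °C with a 12 h photoperiod. Zone diameters were measured 4–5 days after treatment.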

Colletotrichum fragariae = assay: Antifungal activity against Colletotrichum fragariae assessed as growth inhibition at 10 ug after 4-5 days by direct bioautography; assay type: functional, organism-based; in short: as §4
Colletotrichum acutatum = assay: Antifungal activity against Colletotrichum acutatum assessed as diameter of growth inhibitory zone at 10 ug after 4-5 days by direct bioautography; assay type: functional; in short: as §4

`Cc1coc2c1[C@@H]1OC(=O)[C@H]3CCC[C@H](C2)[C@@]31C` showed a mortality (Coptotermes formosanus [1]) of 3.8%, a mortality (Coptotermes formosanus [2]) of 1.3% and a mortality (Coptotermes formosanus [3]) of 1.3%. For the same compound, the inhibition (Cucumis sativus [4]) was “inactive”, the Activity (Cucumis sativus [5]) was “inactive” and the inhibition (Allium cepa [6]) was “inactive”. The inhibition (Allium cepa [7]) was “inactive”, the inhibition (Allium cepa [8]) was “inactive” and the inhibition (Allium cepa [9]) was “inactive”. The “growth inhibition (GI)” value (Lemna aequinoctialis [10]) was “inactive”, the inhibition (Lactuca sativa [11]) was “inactive” and the inhibition (Lactuca sativa [12]) was “inactive”. For the same compound, the inhibition (Lactuca sativa [13]) was “inactive”, the inhibition (Lactuca sativa [14]) was “inactive” and the inhibition (Agrostis stolonifera [15]) was “inactive”. The Activity (Coptotermes formosanus [16]) was 43.1 mg and the mortality (Coptotermes formosanus [17]) was 8.8%.

`C/C=C(/C)C(=O)O[C@@H]1c2c(C)coc2C[C@@]2(O)CCC[C@H](C)[C@@]12C` showed a mortality (Coptotermes formosanus [1]) of 16.3%, a mortality (Coptotermes formosanus [2]) of 3.8% and a mortality (Coptotermes formosanus [3]) of 1.3%. The inhibition (Cucumis sativus [4]) was “Active”, the Activity (Cucumis sativus [5]) was “inactive” and the inhibition (Allium cepa [6]) was “inactive”. For the same compound, the inhibition (Allium cepa [7]) was “inactive”, the inhibition (Allium cepa [8]) was “inactive” and the inhibition (Allium cepa [9]) was “inactive”. For the same compound, the IC50 (Lemna aequinoctialis [18]) was 2940 nM, the inhibition (Lactuca sativa [11]) was “inactive” and the inhibition (Lactuca sativa [13]) was “inactive”. The inhibition (Lactuca sativa [14]) was “inactive”, the inhibition (Agrostis stolonifera [15]) was “inactive” and the inhibition (Agrostis stolonifera [19]) was “inactive”. It also gave an Activity (Coptotermes formosanus [16]) of 16.5 mg and a mortality (Coptotermes formosanus [17]) of 18.8%.

`CCNc1nc(Cl)nc(NC(C)C)n1` was tested, and the inhibition (Cucumis sativus [20]) was “inactive”.

Work on `C=C1COC(=O)[C@@]12C[C@H]1CC[C@@H](OC(=O)/C(C)=C\C)[C@H](C)C1(C)C2` (single isomer, unassigned) yielded a mortality (Coptotermes formosanus [1]) of 2.5%, a mortality (Coptotermes formosanus [2]) of 2.5% and a mortality (Coptotermes formosanus [3]) of 0%. For the same compound, the “growth inhibition (GI)” value (Lemna aequinoctialis [10]) was “inactive”, the inhibition (Lactuca sativa [11]) was “inactive” and the inhibition (Lactuca sativa [13]) was “inactive”. The inhibition (Lactuca sativa [14]) was “inactive”, the inhibition (Agrostis stolonifera [15]) was “inactive” and the inhibition (Agrostis stolonifera [21]) was “inactive”. For the same compound, the inhibition (Agrostis stolonifera [19]) was “inactive”, the Activity (Coptotermes formosanus [16]) was 40 mg and the mortality (Coptotermes formosanus [17]) was 2.5%.

`CC1=C2C3OC(=O)[C@H]4CCC[C@H](C[C@@H]2OC1=O)[C@]34C` (single isomer, unassigned) was tested, and the “growth inhibition (GI)” value (Lemna aequinoctialis [10]) was “inactive”, the inhibition (Lactuca sativa [11]) was “inactive” and the inhibition (Lactuca sativa [13]) was “inactive”. For the same compound, the inhibition (Lactuca sativa [14]) was “inactive”, the inhibition (Agrostis stolonifera [15]) was “inactive” and the inhibition (Agrostis stolonifera [22]) was “Active”. For the same compound, the inhibition (Agrostis stolonifera [21]) was “inactive” and the inhibition (Agrostis stolonifera [19]) was “inactive”.

In the case of `CCCCC/C=C\C/C=C\CCCCCCCC(=O)O` [LINOLEIC ACID], the mortality (Coptotermes formosanus [1]) is reported as 5%, the mortality (Coptotermes formosanus [2]) is reported as 3.8% and the mortality (Coptotermes formosanus [3]) is reported as 2.5%. The “growth inhibition (GI)” value [23] was “inactive”, the “growth inhibition (GI)” value (Colletotrichum fragariae) was “inactive” and the Activity (Colletotrichum acutatum) was 2.9 mm. For the same compound, the inhibition (Lactuca sativa [11]) was “inactive”, the inhibition (Lactuca sativa [12]) was “inactive” and the inhibition (Lactuca sativa [13]) was “inactive”. The inhibition (Lactuca sativa [14]) was “inactive”, the inhibition (Agrostis stolonifera [15]) was “inactive” and the inhibition (Agrostis stolonifera [21]) was “inactive”. For the same compound, the inhibition (Agrostis stolonifera [19]) was “inactive”, the Activity (Coptotermes formosanus [16]) was 44.6 mg and the mortality (Coptotermes formosanus [17]) was 6.3%.

`CC/C=C\C/C=C\C/C=C\CCCCCCCC(=O)O` [LINOLENIC ACID] was tested, and the mortality (Coptotermes formosanus [1]) was 5%, the mortality (Coptotermes formosanus [2]) was 0% and the mortality (Coptotermes formosanus [3]) was 0%. For the same compound, the “growth inhibition (GI)” value [23] was “inactive”, the “growth inhibition (GI)” value (Colletotrichum fragariae) was “inactive” and the Activity (Colletotrichum acutatum) was 2.9 mm. For the same compound, the inhibition (Lactuca sativa [11]) was “inactive”, the inhibition (Lactuca sativa [12]) was “inactive” and the inhibition (Lactuca sativa [13]) was “inactive”. For the same compound, the inhibition (Lactuca sativa [14]) was “inactive”, the inhibition (Agrostis stolonifera [15]) was “inactive” and the inhibition (Agrostis stolonifera [22]) was “inactive”. For the same compound, the inhibition (Agrostis stolonifera [21]) was “inactive”, the inhibition (Agrostis stolonifera [19]) was “inactive” and the Activity (Coptotermes formosanus [16]) was 44.2 mg. For the same compound, the mortality (Coptotermes formosanus [17]) was 6.3%.
